Experimental data: ChEMBL document CHEMBL3393023, “Benzimidazole-containing HCV NS5A inhibitors: effect of 4-substituted pyrrolidines in balancing genotype 1a and 1b potency” (Bioorg Med Chem Lett, 2015)

Tests used:
[1] = Cytotoxicity against human Huh7ET cells by [3H]-thymidine incorporation assay; type: cell-based; details: Huh7ET cells (Huh-7)
Outline: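 Huh-7 ET cells were exposed to 12 test-compound concentrations, each in duplicate. Viability was read by [3H]-thymidine incorporation and CC50 was derived from the curve. A run was accepted only when the positive-control CC50 fell within 40% of its mean value.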

[2] = tested on: Hepatitis C virus; assay: Antiviral activity against Hepatitis C virus genotype 1b infected in human Huh-5.2 cells assessed as decrease in HCV replicon RNA replication after 4 days by luciferase assay; type: functional, cell-based, Hepacivirus hominis; details: Huh-5-2, 96 h
[3] = tested on: Hepatitis C virus; assay: Antiviral activity against Hepatitis C virus genotype 1a infected in W11.8 cells assessed as decrease in NS5A expression in replicon cell after 4 days by luminescence based ELISA; type: functional, Hepacivirus hominis; details: subtype 1a, W11.8, 96 h

Row | Structure (SMILES) | CC50 [1] | EC50 [2] | EC50 [3]
1 | COC(=O)N[C@H](C(=O)N1CCC[C@H]1c1nc2ccc(-c3ccc(-c4ccc5nc([C@@H]6CCCN6C(=O)[C@@H](NC(=O)OC)C(C)C)[nH]c5c4)s3)cc2[nH]1)C(C)C | 6000 nM | 0.01 nM | 0.94 nM
2 | COC(=O)N[C@H](C(=O)N1CCC[C@H]1c1nc2ccc(-c3ccc(-c4ccc5nc([C@@H]6CCCN6C(=O)[C@@H](NC(=O)OC)C(C)C)[nH]c5c4)cc3)cc2[nH]1)C(C)C | 6000 nM | 0.012 nM | 0.55 nM
3 | COC(=O)N[C@H](C(=O)N1CCC[C@H]1c1ncc(-c2ccc(-c3ccc(-c4ccc5nc([C@@H]6CCCN6C(=O)[C@@H](NC(=O)OC)C(C)C)[nH]c5c4)cc3)cc2)[nH]1)C(C)C |  | 0.013 nM | 0.139 nM
4 | COC(=O)N[C@H](C(=O)N1CCC[C@H]1c1nc2ccc(-c3ccc4nc([C@@H]5CCCN5C(=O)[C@@H](NC(=O)OC)C(C)C)[nH]c4c3)cc2[nH]1)C(C)C | > 20000 nM | 26 nM | > 2000 nM
5 | COC(=O)N[C@H](C(=O)N1CCC[C@H]1c1nc2ccc(C#Cc3ccc4nc([C@@H]5CCCN5C(=O)[C@@H](NC(=O)OC)C(C)C)[nH]c4c3)cc2[nH]1)C(C)C | > 20000 nM | 0.022 nM | 28 nM
6 | COC(=O)N[C@H](C(=O)N1CCC[C@H]1c1nc2ccc(C#CC#Cc3ccc4nc([C@@H]5CCCN5C(=O)[C@@H](NC(=O)OC)C(C)C)[nH]c4c3)cc2[nH]1)C(C)C | 13000 nM | 0.024 nM | 18 nM
7 | COC(=O)N[C@H](C(=O)N1CCC[C@H]1c1nc2cc(CCc3ccc4[nH]c([C@@H]5CCCN5C(=O)[C@@H](NC(=O)OC)C(C)C)nc4c3)ccc2[nH]1)C(C)C | > 20000 nM | 0.076 nM | 688 nM
8 | COC(=O)N[C@H](C(=O)N1CCC[C@H]1c1nc2cc(-c3cccc(-c4ccc5[nH]c([C@@H]6CCCN6C(=O)[C@@H](NC(=O)OC)C(C)C)nc5c4)c3)ccc2[nH]1)C(C)C | 6000 nM | 20 nM | 378 nM
9 | COC(=O)N[C@H](C(=O)N1CCC[C@H]1c1nc2cc(-c3ccc(-c4ccc5[nH]c([C@@H]6CCCN6C(=O)[C@@H](NC(=O)OC)C(C)C)nc5c4)c(C)c3)ccc2[nH]1)C(C)C | 3000 nM | 0.006 nM | 0.84 nM
10 | COC(=O)N[C@H](C(=O)N1CCC[C@H]1c1nc2cc(-c3ccc(-c4ccc5nc([C@@H]6CCCN6C(=O)[C@@H](NC(=O)OC)C(C)C)[nH]c5c4)cc3OC)ccc2[nH]1)C(C)C | 6000 nM | 0.013 nM | 0.36 nM
11 | COC(=O)N[C@H](C(=O)N1CCC[C@H]1c1nc2cc(-c3ccc(-c4ccc5[nH]c([C@@H]6CCCN6C(=O)[C@@H](NC(=O)OC)C(C)C)nc5c4)c(F)c3)ccc2[nH]1)C(C)C | 6000 nM | 0.012 nM | 0.84 nM
12 | COC(=O)N[C@H](C(=O)N1CCC[C@H]1c1nc2cc(-c3cc(C)c(-c4ccc5[nH]c([C@@H]6CCCN6C(=O)[C@@H](NC(=O)OC)C(C)C)nc5c4)cc3C)ccc2[nH]1)C(C)C | 5000 nM | 0.006 nM | 0.9 nM
13 | COC(=O)N[C@H](C(=O)N1CCC[C@H]1c1nc2cc(-c3ccc(-c4ccc5[nH]c([C@@H]6CCCN6C(=O)[C@@H](NC(=O)OC)C(C)C)nc5c4)c(C)c3C)ccc2[nH]1)C(C)C | 7000 nM | 0.01 nM | 2.9 nM
14 | COC(=O)N[C@H](C(=O)N1C[C@@H](F)C[C@H]1c1nc2cc(-c3ccc(-c4ccc5[nH]c([C@@H]6C[C@H](F)CN6C(=O)[C@@H](NC(=O)OC)C(C)C)nc5c4)cc3)ccc2[nH]1)C(C)C | 11000 nM | 0.082 nM | 4.9 nM
15 | COC(=O)N[C@H](C(=O)N1C[C@H](F)C[C@H]1c1nc2cc(-c3ccc(-c4ccc5[nH]c([C@@H]6C[C@@H](F)CN6C(=O)[C@@H](NC(=O)OC)C(C)C)nc5c4)cc3)ccc2[nH]1)C(C)C | 14000 nM | 0.018 nM | 1.1 nM
16 | COC(=O)N[C@H](C(=O)N1CC(F)(F)C[C@H]1c1nc2cc(-c3ccc(-c4ccc5[nH]c([C@@H]6CC(F)(F)CN6C(=O)[C@@H](NC(=O)OC)C(C)C)nc5c4)cc3)ccc2[nH]1)C(C)C | 13000 nM | 0.004 nM | 0.5 nM
17 | COC(=O)N[C@H](C(=O)N1C[C@H](O)C[C@H]1c1nc2cc(-c3ccc(-c4ccc5[nH]c([C@@H]6C[C@@H](O)CN6C(=O)[C@@H](NC(=O)OC)C(C)C)nc5c4)cc3)ccc2[nH]1)C(C)C | > 20000 nM | 0.1 nM | 15 nM
18 | COC(=O)N[C@H](C(=O)N1C[C@H](OC)C[C@H]1c1nc2cc(-c3ccc(-c4ccc5[nH]c([C@@H]6C[C@@H](OC)CN6C(=O)[C@@H](NC(=O)OC)C(C)C)nc5c4)cc3)ccc2[nH]1)C(C)C | 6000 nM | 0.034 nM | 1.22 nM
19 | COC(=O)N[C@H](C(=O)N1C[C@@H](OC)C[C@H]1c1nc2cc(-c3ccc(-c4ccc5[nH]c([C@@H]6C[C@H](OC)CN6C(=O)[C@@H](NC(=O)OC)C(C)C)nc5c4)cc3)ccc2[nH]1)C(C)C | > 20000 nM | 0.031 nM | 0.053 nM
20 | COC(=O)N[C@H](C(=O)N1C[C@H](C)C[C@H]1c1nc2cc(-c3ccc(-c4ccc5[nH]c([C@@H]6C[C@@H](C)CN6C(=O)[C@@H](NC(=O)OC)C(C)C)nc5c4)cc3)ccc2[nH]1)C(C)C | 14000 nM | 0.007 nM | 0.028 nM
21 | COC(=O)N[C@H](C(=O)N1C[C@@H](C)C[C@H]1c1nc2cc(-c3ccc(-c4ccc5[nH]c([C@@H]6C[C@H](C)CN6C(=O)[C@@H](NC(=O)OC)C(C)C)nc5c4)cc3)ccc2[nH]1)C(C)C | > 20000 nM | 0.037 nM | 0.026 nM
22 | COC(=O)N[C@H](C(=O)N1C[C@@H](C(F)(F)F)C[C@H]1c1nc2cc(-c3ccc(-c4ccc5[nH]c([C@@H]6C[C@H](C(F)(F)F)CN6C(=O)[C@@H](NC(=O)OC)C(C)C)nc5c4)cc3)ccc2[nH]1)C(C)C | 13000 nM | 0.005 nM | 0.03 nM
23 | CC[C@H]1C[C@@H](c2nc3cc(-c4ccc(-c5ccc6[nH]c([C@@H]7C[C@H](CC)CN7C(=O)[C@@H](NC(=O)OC)C(C)C)nc6c5)cc4)ccc3[nH]2)N(C(=O)[C@@H](NC(=O)OC)C(C)C)C1 | > 20000 nM | 0.019 nM | 0.085 nM
24 | COC(=O)N[C@H](C(=O)N1CC(C)(C)C[C@H]1c1nc2cc(-c3ccc(-c4ccc5[nH]c([C@@H]6CC(C)(C)CN6C(=O)[C@@H](NC(=O)OC)C(C)C)nc5c4)cc3)ccc2[nH]1)C(C)C | > 20000 nM | 0.011 nM | 0.03 nM
25 | COC(=O)N[C@H](C(=O)N1C[C@@H](C)C[C@H]1c1nc2cc(C#CC#Cc3ccc4[nH]c([C@@H]5C[C@H](C)CN5C(=O)[C@@H](NC(=O)OC)C(C)C)nc4c3)ccc2[nH]1)C(C)C |  | 0.024 nM | 0.018 nM
